System: MS2 coat protein
Experiment: apparent Kd, MS2 coat protein; higher = weaker binding; RNA-MaP array; FMN 200 µM where present
Outline: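 The apparent Kd is reported as the median of filtered per-cluster binding-curve fits. To get these curves, designs transcribed by stalled E. coli RNA polymerase on Illumina sequencing-chip clusters were titrated with SNAP-549-labelled MS2 coat protein from 0.7 or 1.5 nM, doubling to 3 µM. Titrations were run without and then with constant ligand in 100 mM Tris-HCl pH 7.5, 80 mM KCl, 4 mM MgCl2, BSA, DTT, yeast tRNA and Tween-20, and green signal was normalised to red-channel RNA signal and control-cluster median Fmax.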

[1] = designed as: OFF switch for flavin mononucleotide, no ligand
[2] = ligand present: flavin mononucleotide, designed as: OFF switch for flavin mononucleotide
[3] = designed as: ON switch for flavin mononucleotide, no ligand
[4] = ligand present: flavin mononucleotide, designed as: ON switch for flavin mononucleotide

Sequence | apparent Kd [1] | apparent Kd [2] | apparent Kd [3] | apparent Kd [4]
GAGAAGUCAGGAUAUGCAUGGCGGGACUUGCGUCGUGGCGUGCAGAAGGGACAUGAGGAUCACCCAUGUGGAGC | 114 nM | 161 nM | – | –
UGUAUUAACGGAGGAUAUCGAUAUCAAACAUGAGGAUCACCCAUGUUGAGGAUCACCCAUGUCCAUGAGAAGGCCGGCGUACUC | – | – | 41.8 nM | 32.9 nM
CAGAUUUGCUAGAAGGGUGACAUGAGGAUCACCCAUGUGCGGGCAGUCCUAUCUUCAUGCCCGCCACAGGAUAUAGCAAUUCUC | – | – | 24.1 nM | 49 nM
GGAUAGGAAAGAGGAUAUACGUGCUAGAGAUACUAGCAAAAUUUCCUCACAUGAGGAUCACCCAUGUAGAAGGCUGUCCUAUCG | 5.95 nM | 38.9 nM | – | –
GACACUAUGUUUGUCAGAUAGAGAGAGGAUAUGGGUCAUGAGACAUGAGGAUCACCCAUGUUUAAUCAGAAGGCUCGAGUACGA | – | – | 30.7 nM | 15.6 nM
ACAUGAUAUGUAGGAUAUCACAUUAAUUGAUUAAUAUUUCUAUAUAGAAUUUGAGAAGGACAUUUACAUGAGGAUCACCCAUGU | 10.3 nM | 10.3 nM | – | –
AACGUGUAAGGAUAUGCUGCUCGUCACAAAAGUGAUGAGUAGCAGAAGGUACAUGAGGAUCACCCAUGUAAAGA | 35.4 nM | 73.8 nM | – | –
UUAAUUAAUUAAUUGCAGAUUACAUGAGGAUCACCCAUGUAUAAGGAUAUCGUCAGGAAUACUGACGAGAAGGUAUACAACUGC | 20.3 nM | 25.4 nM | – | –
AGCUGUGGCCGAGGAUAUCUAACAAUCCAAACCGAAAUAUAAUCGGACAUGAGGAUCACCCAUGUAGAGAAGGCGGUCUCAGCA | 48.1 nM | 65 nM | – | –
AUACUCAUGUAAGGAUAUGCAGUCGAAACGGCUGCAGAAGGUACUAUAAUACAUGAGGAUCACCCAUGUCAAAAUAAAAUAGUU | – | – | 30.3 nM | 22.7 nM
CAGCGAUAGCUGAAUGGUACAUGGGAGGAUAUGGGAAGAUACAUGAGGAUCACCCAUGUUAAAUACUAGAAGGCCCAUGUACCU | – | – | 14.9 nM | 5.45 nM
GUCAGCUCGUGAGGAUAUACAACACUGGUUCGGCAGUGUAUUAAGAUCACAUGAGGAUCACCCAUGUAGAAGGCACGAGCUGAU | 13.6 nM | 280 nM | – | –
AAUAUAAGAGCUGGUAAACUCAAAACAUGAGGAUCACCCAUGUAGGAUAUCAGCACGAUAAGUGCUGAGAAGGACAUCCAGCUC | 15 nM | 16.1 nM | – | –
UACAUGAGGAUCACCCAUGUUUUGUCGUGUAUGGUAUUUAUCUAGGAUAUCAAUCUAUGUAUUUAUGAGAAGGAGAAUAUUAAU | 41.8 nM | 37.3 nM | – | –
GCUGGGUCAGGAUAUACAAGAUCGAAAGAUCUGUGAAACGAACAUGAGGAUCACCCAUGUAGAAGGGACUGGGC | 20.5 nM | 33.2 nM | – | –
GCCUUAUCUGUCAGGAUAUACAAUAUUUUUUUUUUGUAGAAGGGACAUGAGGAUCACCCAUGUACAUUACAUUG | 31.3 nM | 71.8 nM | – | –
UGUUGUAUUACAGGAUAUCUAUUGGUUUUAUUUAGAGAAGGGUAUUCACAUGAGGAUCACCCAUGUAUAUACGAGGAAGUUGUG | – | – | 60.5 nM | 66.9 nM
GUUUGUUAUUAGAAGGUGCCAGCGAGAGCUGCAACAUGAGGAUCACCCAUGUGUCGGUGACGACGCAAGGAUAUGGUGGUGGAU | – | – | 402 nM | 193 nM
GCUGCUUAUGAGAAGGCGAUCAUGAAACAUGAUCGAGGAUAUCAUGUAAACAUGAGGAUCACCCAUGUAUGGGUAUUAUGCAGC | – | – | 374 nM | 37.6 nM
ACGUGACGGUGCGCGAGUGGACGGAGAAGGCAGACAUGAGGAUCACCCAUGUGAGCCUGCUAUUCUGAGGAUAUCCGUCCGCUC | 38.8 nM | 257 nM | – | –

From the EternaBench riboswitch data
